# According to ChEMBL document CHEMBL4118159, “Discovery of tetrahydroindazoles as a novel class of potent and in vivo efficacious gamma secretase modulators” (Bioorg Med Chem, 2018):
# Target: Gamma-secretase
# Assay: Modulation of gamma secretase in human H4 cells expressing human wild type APP assessed as inhibition of amyloid beta 42 production after 22 hrs by electrochemiluminescence assay
# Type: cell-based
# Summary of the method: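 H4 cells overexpressing human APPwt, 10,000/well, were exposed to compound 22 h at 37°C, 5% CO2. Supernatant was diluted with medium on an MSD anti-Aβ42 plate and detected with S-tag 6E10 (1:50, 1 h). Read-out was electrochemiluminescence.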
row,SMILES,IC50
1,CCn1ncc2c1CCC(Nc1nc3c(-c4cnccc4C)cccn3n1)C2 (stereo not drawn),730 nM
2,CCCCCn1ncc2c1CCC(Nc1nc3c(-c4ccc(F)cc4C)cccn3n1)C2 (stereo not drawn),> 30000 nM
3,Cc1cc(F)ccc1-c1cccn2nc(NC3CCc4c(cnn4C(C)C)C3)nc12 (stereo not drawn),430 nM
4,Cc1cc(F)ccc1-c1cccn2nc(NC3CCc4cnn(C)c4C3)nc12 (stereo not drawn),> 30000 nM
5,CCc1nn(C)c2c1CCC(Nc1nc3c(-c4ccc(F)cc4C)cccn3n1)C2 (stereo not drawn),3130 nM
6,CCn1nnc2c1CCC(Nc1nc3c(-c4ccc(F)cc4C)cccn3n1)C2 (stereo not drawn),2200 nM
7,CCn1ncc2c1CCC(Nc1nc3c(-c4ccc(C)nc4)cccn3n1)C2 (stereo not drawn),670 nM
8,CCn1ncc2c1CCC(Nc1nc3c(-c4cccnc4OC)cccn3n1)C2 (stereo not drawn),500 nM
9,CCn1nc(Cl)c2c1CCC(Nc1nc3c(-c4ccc(F)cc4C)cccn3n1)C2 (stereo not drawn),750 nM

# Now those with a lower IC50, led by results:
row,IC50,SMILES
1,20 nM,CCn1ncc2c1CCC(Nc1nc3c(-c4ccc(F)c(Cl)c4)cccn3n1)C2 (stereo not drawn)
2,194 nM,CCn1ncc2c1CC[C@H](Nc1nc3c(-c4ccc(F)c(Cl)c4)cccn3n1)C2
3,40 nM,CCn1ncc2c1CCC(Nc1nc3c(-c4cccc(Cl)c4)cccn3n1)C2 (stereo not drawn)
4,60 nM,CCn1ncc2c1CCC(Nc1nc3c(-c4ccc(Cl)cc4)cccn3n1)C2 (stereo not drawn)
5,60 nM,CCCn1ncc2c1CCC(Nc1nc3c(-c4ccc(F)cc4C)cccn3n1)C2 (stereo not drawn)
6,70 nM,CCn1ncc2c1CCC(Nc1nc3c(-c4ccc(F)cc4C)cccn3n1)C2 (stereo not drawn)
7,160 nM,CCn1ncc2c1CCC(Nc1nc3c(-c4ccccc4C)cccn3n1)C2 (stereo not drawn)
8,60 nM,CCn1ncc2c1CCC(Nc1nc3c(-c4ccccc4Cl)cccn3n1)C2 (stereo not drawn)
9,380 nM,Cc1cc(F)ccc1-c1cccn2nc(NC3CCc4c(cnn4C)C3)nc12 (stereo not drawn)
